In ChEMBL document CHEMBL1926642, “Relevance of the C-5 position to schweinfurthin induced cytotoxicity” (2011):

How the values were obtained:
Assay type in all cases: functional
[1] = system: SK-MEL-2; test: Cytotoxicity against human SK-MEL-2 cells assessed as cell growth at 10 uM after 48 hrs by sulforhodamine B assay relative to control; details: SK-MEL-2, 48 h, read-out: Activity
How it was run: (§1)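 Compounds went through the NCI 60 cell-line screen, whose current protocol tests first at a single dose.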

[2] = system: NCI-H522; test: Cytotoxicity against human NCI-H522 cells assessed as cell growth at 10 uM after 48 hrs by sulforhodamine B assay relative to control; details: NCI-H522, 48 h, read-out: Activity; how it was run: as §1
[3] = system: OVCAR-5; test: Cytotoxicity against human OVCAR5 cells assessed as cell growth at 10 uM after 48 hrs by sulforhodamine B assay relative to control; details: OVCAR-5, 48 h, read-out: Activity; how it was run: as §1
[4] = system: OVCAR-4; test: Cytotoxicity against human OVCAR4 cells assessed as cell growth at 10 uM after 48 hrs by sulforhodamine B assay relative to control; details: OVCAR-4, 48 h, read-out: Activity; how it was run: as §1
[5] = system: BT-549; test: Cytotoxicity against human BT549 cells assessed as cell growth at 10 uM after 48 hrs by sulforhodamine B assay relative to control; details: BT-549, 48 h, read-out: Activity; how it was run: as §1
[6] = system: NCI-H460; test: Cytotoxicity against human NCI-H460 cells assessed as cell growth at 10 uM after 48 hrs by sulforhodamine B assay relative to control; details: NCI-H460, 48 h, read-out: Activity; how it was run: as §1
[7] = system: HL-60(TB); test: Cytotoxicity against human HL-60(TB) cells assessed as cell growth at 10 uM after 48 hrs by sulforhodamine B assay relative to control; details: HL-60, 48 h, read-out: Activity
How it was run: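 Tested in the NCI 60 cell-line screen, where the current protocol starts with testing at a single dose.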

[8] = system: SNB-19; test: Cytotoxicity against human SNB19 cells assessed as cell growth at 10 uM after 48 hrs by sulforhodamine B assay relative to control; details: SNB-19, 48 h, read-out: Activity; how it was run: as §1
[9] = system: EKVX; test: Cytotoxicity against human EKVX cells assessed as cell growth at 10 uM after 48 hrs by sulforhodamine B assay relative to control; details: read-out: Activity; how it was run: as §1
[10] = system: HCT-15; test: Cytotoxicity against human HCT15 cells assessed as cell growth at 10 uM after 48 hrs by sulforhodamine B assay relative to control; details: HCT-15, 48 h, read-out: Activity; how it was run: as §1
[11] = system: MCF7; test: Cytotoxicity against human MCF7 cells assessed as cell growth at 10 uM after 48 hrs by sulforhodamine B assay relative to control; details: MCF7, 48 h, read-out: Activity; how it was run: as §1
[12] = system: HCT-116; test: Cytotoxicity against human HCT116 cells assessed as cell growth at 10 uM after 48 hrs by sulforhodamine B assay relative to control; details: HCT-116, 48 h, read-out: Activity; how it was run: as §1
[13] = system: SF-268; test: Cytotoxicity against human SF268 cells assessed as cell growth at 10 uM after 48 hrs by sulforhodamine B assay relative to control; details: SF-268, 48 h, read-out: Activity; how it was run: as §1
[14] = system: K562; test: Cytotoxicity against human K562 cells assessed as cell growth at 10 uM after 48 hrs by sulforhodamine B assay relative to control; details: K562, 48 h, read-out: Activity; how it was run: as §1
[15] = Cytotoxicity against human Hs 578T cells assessed as cell growth at 10 uM after 48 hrs by sulforhodamine B assay relative to control; details: read-out: Activity; how it was run: as §1
[16] = system: MDA-MB-231; test: Cytotoxicity against human MDA-MB-231/ATCC cells assessed as cell growth at 10 uM after 48 hrs by sulforhodamine B assay relative to control; details: MDA-MB-231, 48 h, read-out: Activity; how it was run: as §1
[17] = system: NCI-H226; test: Cytotoxicity against human NCI-H226 cells assessed as cell growth at 10 uM after 48 hrs by sulforhodamine B assay relative to control; details: NCI-H226, 48 h, read-out: Activity; how it was run: as §1
[18] = system: HT-29; test: Cytotoxicity against human HT-29 cells assessed as cell growth at 10 uM after 48 hrs by sulforhodamine B assay relative to control; details: HT-29, 48 h, read-out: Activity; how it was run: as §1
[19] = system: 786-0; test: Cytotoxicity against human 786-0 cells assessed as cell growth at 10 uM after 48 hrs by sulforhodamine B assay relative to control; details: 786-0, 48 h, read-out: Activity; how it was run: as §1
[20] = system: NCI-H322M; test: Cytotoxicity against human NCI-H322M cells assessed as cell growth at 10 uM after 48 hrs by sulforhodamine B assay relative to control; details: read-out: Activity; how it was run: as §1
[21] = system: IGROV-1; test: Cytotoxicity against human IGROV1 cells assessed as cell growth at 10 uM after 48 hrs by sulforhodamine B assay relative to control; details: IGROV-1, 48 h, read-out: Activity; how it was run: as §1
[22] = system: KM12; test: Cytotoxicity against human KM12 cells assessed as cell growth at 10 uM after 48 hrs by sulforhodamine B assay relative to control; details: KM12, 48 h, read-out: Activity; how it was run: as §1
[23] = system: HOP-92; test: Cytotoxicity against human HOP92 cells assessed as cell growth at 10 uM after 48 hrs by sulforhodamine B assay relative to control; details: HOP-92, 48 h, read-out: Activity; how it was run: as §1
[24] = system: A549; test: Cytotoxicity against human A549/ATCC cells assessed as cell growth at 10 uM after 48 hrs by sulforhodamine B assay relative to control; details: A549, 48 h, read-out: Activity; how it was run: as §1
[25] = system: MDA-MB-468; test: Cytotoxicity against human MDA-MB-468 cells assessed as cell growth at 10 uM after 48 hrs by sulforhodamine B assay relative to control; details: MDA-MB-468, 48 h, read-out: Activity; how it was run: as §1
[26] = system: SK-OV-3; test: Cytotoxicity against human SKOV3 cells assessed as cell growth at 10 uM after 48 hrs by sulforhodamine B assay relative to control; details: SK-OV-3, 48 h, read-out: Activity; how it was run: as §1
[27] = system: UACC-257; test: Cytotoxicity against human UACC257 cells assessed as cell growth at 10 uM after 48 hrs by sulforhodamine B assay relative to control; details: UACC-257, 48 h, read-out: Activity
[28] = system: OVCAR-3; test: Cytotoxicity against human OVCAR3 cells assessed as cell growth at 10 uM after 48 hrs by sulforhodamine B assay relative to control; details: OVCAR-3, 48 h, read-out: Activity; how it was run: as §1
[29] = system: CAKI-1; test: Cytotoxicity against human Caki1 cells assessed as cell growth at 10 uM after 48 hrs by sulforhodamine B assay relative to control; details: CAKI-1, 48 h, read-out: Activity; how it was run: as §1
[30] = system: UO-31; test: Cytotoxicity against human UO31 cells assessed as cell growth at 10 uM after 48 hrs by sulforhodamine B assay relative to control; details: UO-31, 48 h, read-out: Activity
[31] = system: SF-295; test: Cytotoxicity against human SF295 cells assessed as cell growth at 10 uM after 48 hrs by sulforhodamine B assay relative to control; details: SF-295, 48 h, read-out: Activity; how it was run: as §1
[32] = system: T47D; test: Cytotoxicity against human T47D cells assessed as cell growth at 10 uM after 48 hrs by sulforhodamine B assay relative to control; details: read-out: Activity
[33] = system: CCRF-CEM; test: Cytotoxicity against human CCRF-CEM cells assessed as cell growth at 10 uM after 48 hrs by sulforhodamine B assay relative to control; details: read-out: Activity; how it was run: as §1

`COc1cc(/C=C/c2cc(Br)c3c(c2)C[C@@H]2C(C)(C)[C@H](O)CC[C@@]2(C)O3)cc(O)c1C/C=C(\C)CCC=C(C)C` showed a growth at 10 µM [1] of 112%, a growth at 10 µM [2] of 81.5% and a growth at 10 µM [3] of 105%. For the same compound, the growth at 10 µM [4] was 110%, the growth at 10 µM [5] was 108% and the growth at 10 µM [6] was 108%. For the same compound, the growth at 10 µM [7] was 69.7%, the growth at 10 µM [8] was 106% and the growth at 10 µM [9] was 107%. For the same compound, the growth at 10 µM [10] was 96.1%, the growth at 10 µM [11] was 102% and the growth at 10 µM [12] was 84.5%. For the same compound, the growth at 10 µM [13] was 88.5%, the growth at 10 µM [14] was 79.9% and the growth at 10 µM [15] was 64.3%. The growth at 10 µM [16] was 96.6%, the growth at 10 µM [17] was 117% and the growth at 10 µM [18] was 74.5%. It also gave a growth at 10 µM [19] of 96%, a growth at 10 µM [20] of 102% and a growth at 10 µM [21] of 63.1%. It also gave a growth at 10 µM [22] of 97.3%, a growth at 10 µM [23] of 127% and a growth at 10 µM [24] of 94.7%. It also gave a growth at 10 µM [25] of 110%, a growth at 10 µM [26] of 116% and a growth at 10 µM [27] of 100%. The growth at 10 µM [28] was 88.2%, the growth at 10 µM [29] was 107% and the growth at 10 µM [30] was 91%. For the same compound, the growth at 10 µM [31] was 109%, the growth at 10 µM [32] was 109% and the growth at 10 µM [33] was 85.3%.

`COCc1cc(/C=C/c2cc(O)c(C/C=C(\C)CCC=C(C)C)c(OC)c2)cc2c1O[C@]1(C)CC[C@@H](O)C(C)(C)[C@H]1C2` showed a growth at 10 µM [1] of 109%, a growth at 10 µM [2] of 72.2% and a growth at 10 µM [3] of 114%. For the same compound, the growth at 10 µM [4] was 108%, the growth at 10 µM [5] was 193% and the growth at 10 µM [6] was 105%. The growth at 10 µM [7] was 78.2%, the growth at 10 µM [8] was 96.4% and the growth at 10 µM [9] was 118%. It also gave a growth at 10 µM [10] of 84.2%, a growth at 10 µM [11] of 103% and a growth at 10 µM [12] of 68.5%. The growth at 10 µM [13] was 97.1%, the growth at 10 µM [14] was 72% and the growth at 10 µM [15] was 82.8%. For the same compound, the growth at 10 µM [16] was 81.3%, the growth at 10 µM [17] was 120% and the growth at 10 µM [18] was 47.9%. It also gave a growth at 10 µM [19] of 69.8%, a growth at 10 µM [20] of 167% and a growth at 10 µM [21] of 65.3%. For the same compound, the growth at 10 µM [22] was 123%, the growth at 10 µM [23] was 108% and the growth at 10 µM [24] was 104%. It also gave a growth at 10 µM [25] of 116%, a growth at 10 µM [26] of 145% and a growth at 10 µM [27] of 116%. For the same compound, the growth at 10 µM [28] was 94.8%, the growth at 10 µM [29] was 118% and the growth at 10 µM [30] was 98.4%. The growth at 10 µM [31] was 133%, the growth at 10 µM [32] was 106% and the growth at 10 µM [33] was 81.9%.
